Key:
[1] = Antioxidant activity of the compound in phosphate buffer at pH 6.6 assessed as potassium ferric cyanide ion reducing activity at 25 umol/ml after 20 mins by spectrophotometric method relative to control; format: functional; set-up: scale not given: the % may be the effect or the level left
Outline: (§1)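 Methanolic sample (1.0–50.0 […], units as printed) mixed with 0.2 M phosphate buffer pH 6.6 and 1% K3Fe(CN)6, 50 °C for 20 min; cooled, 10% TCA added, aliquot diluted with water plus 0.1% FeCl3, 10 min stand. A700 read against a methanol control; triplicate. Reducing power (%) = [(Atest − Acontrol)/Atest] × 100; EC50 derived; ascorbic acid standard.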

[2] = Antioxidant activity of the compound in phosphate buffer at pH 6.6 assessed as potassium ferric cyanide ion reducing activity at 50 umol/ml after 20 mins by spectrophotometric method relative to control; format: functional; set-up: scale not given: the % may be the effect or the level left; outline: as §1
[3] = Antioxidant activity of the compound in phosphate buffer at pH 6.6 assessed as potassium ferric cyanide ion reducing activity at 2.5 umol/ml after 20 mins by spectrophotometric method relative to control; format: functional; set-up: scale not given: the % may be the effect or the level left; outline: as §1
[4] = Antioxidant activity of the compound in phosphate buffer at pH 6.6 assessed as potassium ferric cyanide ion reducing activity after 20 mins by spectrophotometric method; format: functional; outline: as §1
[5] = Antioxidant activity of the compound in phosphate buffer at pH 6.6 assessed as potassium ferric cyanide ion reducing activity at 5 umol/ml after 20 mins by spectrophotometric method relative to control; format: functional; set-up: scale not given: the % may be the effect or the level left; outline: as §1
[6] = Antioxidant activity of the compound in phosphate buffer at pH 6.6 assessed as potassium ferric cyanide ion reducing activity at 10 umol/ml after 20 mins by spectrophotometric method relative to control; format: functional; set-up: scale not given: the % may be the effect or the level left; outline: as §1
[7] = Antioxidant activity of the compound in phosphate buffer at pH 6.6 assessed as potassium ferric cyanide ion reducing activity at 1 umol/ml after 20 mins by spectrophotometric method relative to control; format: functional; set-up: scale not given: the % may be the effect or the level left; outline: as §1
Rattus norvegicus [8] = assay: Ulcerogenicity in rat model of carrageenan-induced paw edema assessed as diameter of lesion in gastric wall at 2.5 mg/kg, po measured after 5 hrs; format: toxicity, organism-based; settings: in vivo
Outline: (§2)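 After oral dosing in 0.5% CMC in the carrageenan paw model, rats were killed by cervical dislocation. Stomachs were inflated with 2% formalin, immersed 10 min to fix, and opened along the greater curvature. Longest lesion diameters were summed as a total lesion score (mm) per animal and averaged per group. Rofecoxib served as negative control and indomethacin as positive control.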

Rattus norvegicus [9] = assay: Toxicity in rat model of carrageenan-induced paw edema assessed as behavioral changes at 2.5 to 40 mg/kg, po measured during compound dosing; format: organism-based; settings: in vivo
Rattus norvegicus [10] = assay: Anti-inflammatory activity in po dosed rat assessed as reduction in carrageenan-induced paw edema measured after 5 hrs by plethysmographic method; format: functional
Outline: (§3)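 Rats; carrageenan in 0.9% saline injected into paw; compound suspended in 0.5% w/v CMC given orally 30 min after carrageenan, three graded doses per compound. Paw volume by plethysmograph before and at intervals after treatment; values at 5 h. % reduction in edema = (1 − Vt/Vc) × 100 versus carrageenan control; ED50 from the three graded doses; one-way ANOVA.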

Rattus norvegicus [11] = assay: Anti-inflammatory activity in rat assessed as reduction in carrageenan-induced paw edema at 10 mg/kg, po measured after 5 hrs by plethysmographic method relative to control; format: functional; set-up: scale not given: the % may be the effect or the level left; outline: as §3
Rattus norvegicus [12] = assay: Ulcerogenicity in rat model of carrageenan-induced paw edema assessed as diameter of lesion in gastric wall at 10 mg/kg, po measured after 5 hrs; format: toxicity, organism-based; settings: in vivo; outline: as §2
Rattus norvegicus [13] = assay: Anti-inflammatory activity in rat assessed as reduction in carrageenan-induced paw edema at 2.5 mg/kg, po measured after 5 hrs by plethysmographic method relative to control; format: functional; set-up: scale not given: the % may be the effect or the level left; outline: as §3
Rattus norvegicus [14] = assay: Anti-inflammatory activity in rat assessed as reduction in carrageenan-induced paw edema at 40 mg/kg, po measured after 5 hrs by plethysmographic method relative to control; format: functional; set-up: scale not given: the % may be the effect or the level left; outline: as §3
Rattus norvegicus [15] = assay: Ulcerogenicity in rat model of carrageenan-induced paw edema assessed as diameter of lesion in gastric wall at 40 mg/kg, po measured after 5 hrs; format: toxicity, organism-based; settings: in vivo; outline: as §2
Rattus norvegicus [16] = assay: Anti-inflammatory activity in rat assessed as reduction in carrageenan-induced paw edema at 30 mg/kg, po measured after 5 hrs by plethysmographic method relative to control; format: functional; set-up: scale not given: the % may be the effect or the level left; outline: as §3
Rattus norvegicus [17] = assay: Ulcerogenicity in rat model of carrageenan-induced paw edema assessed as diameter of lesion in gastric wall at 30 mg/kg, po measured after 5 hrs; format: toxicity, organism-based; settings: in vivo; outline: as §2
Rattus norvegicus [18] = assay: Ulcerogenicity in rat model of carrageenan-induced paw edema assessed as diameter of lesion in gastric wall at 25 mg/kg, po measured after 5 hrs; format: toxicity, organism-based; settings: in vivo; outline: as §2
Rattus norvegicus [19] = assay: Ulcerogenicity in rat model of carrageenan-induced paw edema assessed as diameter of lesion in gastric wall at 75 mg/kg, po measured after 5 hrs; format: toxicity, organism-based; settings: in vivo; outline: as §2
Rattus norvegicus [20] = assay: Anti-inflammatory activity in rat assessed as reduction in carrageenan-induced paw edema at 5 mg/kg, po measured after 5 hrs by plethysmographic method relative to control; format: functional; set-up: scale not given: the % may be the effect or the level left; outline: as §3
Rattus norvegicus [21] = assay: Anti-inflammatory activity in rat assessed as reduction in carrageenan-induced paw edema at 75 mg/kg, po measured after 5 hrs by plethysmographic method relative to control; format: functional; set-up: scale not given: the % may be the effect or the level left; outline: as §3
Rattus norvegicus [22] = assay: Anti-inflammatory activity in rat assessed as reduction in carrageenan-induced paw edema at 25 mg/kg, po measured after 5 hrs by plethysmographic method relative to control; format: functional; set-up: scale not given: the % may be the effect or the level left; outline: as §3
Rattus norvegicus [23] = assay: Toxicity in rat model of carrageenan-induced paw edema assessed as behavioral changes at 5 to 75 mg/kg, po measured during compound dosing; format: organism-based; settings: in vivo
Rattus norvegicus [24] = assay: Ulcerogenicity in rat model of carrageenan-induced paw edema assessed as diameter of lesion in gastric wall at 5 mg/kg, po measured after 5 hrs; format: toxicity, organism-based; settings: in vivo; outline: as §2

SMILES | EC50 [4] [mM] | Activity [1] [%] | Activity [2] [%] | Activity [3] [%] | Activity [5] [%] | Activity [6] [%] | Activity [7] [%] | ED50 (Rattus norvegicus [10]) [mg/kg] | Activity (Rattus norvegicus [18]) [mm] | Activity (Rattus norvegicus [19]) [mm] | Activity (Rattus norvegicus [20]) [%] | Activity (Rattus norvegicus [21]) [%] | Activity (Rattus norvegicus [22]) [%] | Activity (Rattus norvegicus [23]) | Activity (Rattus norvegicus [24]) [mm] | further results
O=C1O[C@H]([C@@H](O)CO)C(O)=C1O [ASCORBIC ACID] | 7.4 | 65.2 | 69.4 | 15.5 | 39.8 | 60.8 | 6.8 | – | – | – | – | – | – | – | – | –
CCCCCn1c(CCC)nc2cc(NS(C)(=O)=O)ccc21 | 3.7 | 72.8 | 79.1 | 32.7 | 58 | 66.5 | 15.4 | 2.55 | – | – | – | – | – | – | – | Activity (Rattus norvegicus [8]): 0.25 mm; Activity (Rattus norvegicus [9]): Non-Toxic; Activity (Rattus norvegicus [11]): 86.36%; Activity (Rattus norvegicus [12]): 0.5 mm; Activity (Rattus norvegicus [13]): 48.18%; Activity (Rattus norvegicus [14]): 95.64%; Activity (Rattus norvegicus [15]): 1.01 mm
CS(=O)(=O)c1ccc(C2=C(c3ccccc3)C(=O)OC2)cc1 [ROFECOXIB] | – | – | – | – | – | – | – | – | – | – | – | – | – | – | – | Activity (Rattus norvegicus [16]): 78.95%; Activity (Rattus norvegicus [17]): 2.92 mm
CCCCCCn1c(CCC)nc2cc(NS(C)(=O)=O)ccc21 | 5.1 | 69.6 | 75.4 | 29.2 | 49.7 | 66.5 | 10.6 | 2.45 | – | – | – | – | – | – | – | Activity (Rattus norvegicus [8]): 0.2 mm; Activity (Rattus norvegicus [9]): Non-Toxic; Activity (Rattus norvegicus [11]): 86.36%; Activity (Rattus norvegicus [12]): 0.69 mm; Activity (Rattus norvegicus [13]): 50.18%; Activity (Rattus norvegicus [14]): 97.62%; Activity (Rattus norvegicus [15]): 1.02 mm
CCCCCCn1c(CCC)nc2cc([N+](=O)[O-])ccc21 | > 50 | 30.1 | 45.9 | 2.8 | 6.8 | 17.9 | 0.9 | 3.97 | 0.54 | 1.26 | 51.87 | 78.25 | 61.26 | Non-Toxic | 0.22 | –
CCCc1nc2ccccc2[nH]1 | – | – | – | – | – | – | – | 5.53 | 0.2 | 0.42 | 0.45 | 77.27 | 53.18 | Non-Toxic | 0.1 | –
COc1ccc2c(c1)c(CC(=O)O)c(C)n2C(=O)c1ccc(Cl)cc1 [INDOMETHACIN] | – | – | – | – | – | – | – | 2.2 | – | – | – | – | – | – | – | Activity (Rattus norvegicus [11]): 75%; Activity (Rattus norvegicus [12]): 19.4 mm
CCCc1nc2cc([N+](=O)[O-])ccc2[nH]1 | – | – | – | – | – | – | – | – | 0.22 | 0.32 | 2.27 | 6.82 | 6.82 | Non-Toxic | 0 | –

The next lines start with results.

EC50 [4] [mM] | SMILES | Activity [1] [%] | Activity [2] [%] | Activity [3] [%] | Activity [5] [%] | Activity [6] [%] | Activity [7] [%] | ED50 (Rattus norvegicus [10]) [mg/kg] | Activity (Rattus norvegicus [18]) [mm] | Activity (Rattus norvegicus [19]) [mm] | Activity (Rattus norvegicus [20]) [%] | Activity (Rattus norvegicus [21]) [%] | Activity (Rattus norvegicus [22]) [%] | Activity (Rattus norvegicus [23]) | Activity (Rattus norvegicus [24]) [mm] | further results
4 | CCCCn1c(CCC)nc2cc(NS(C)(=O)=O)ccc21 | 70.3 | 73.5 | 31.3 | 59.8 | 61.8 | 12.2 | 2.58 | – | – | – | – | – | – | – | Activity (Rattus norvegicus [8]): 0.27 mm; Activity (Rattus norvegicus [9]): Non-Toxic; Activity (Rattus norvegicus [11]): 86.36%; Activity (Rattus norvegicus [12]): 0.51 mm; Activity (Rattus norvegicus [13]): 43.64%; Activity (Rattus norvegicus [14]): 92.73%; Activity (Rattus norvegicus [15]): 1.1 mm
10.2 | CCCCCn1c(CCC)nc2cc(N)ccc21 | 60.1 | 67.3 | 18.7 | 30.2 | 49 | 8.7 | 5.47 | 0.52 | 1.06 | 45.91 | 66.36 | 54.36 | Non-Toxic | 0.27 | –
> 50 | CCCCCn1c(CCC)nc2cc([N+](=O)[O-])ccc21 | 20.8 | 39.8 | 2.1 | 5.8 | 10.7 | 0.4 | 4.8 | 0.69 | 1.03 | 63.64 | 68.18 | 68.18 | Non-Toxic | 0.33 | –
> 50 | CCCCn1c(CCC)nc2cc([N+](=O)[O-])ccc21 | 29.2 | 45.4 | 2.5 | 6.8 | 16.8 | 0.6 | 4.79 | 0.7 | 1.04 | 29.55 | 52.27 | 47.73 | Non-Toxic | 0.35 | –
18.2 | CCCCn1c(CCC)nc2cc(N)ccc21 | 55.6 | 62.5 | 15.4 | 29.9 | 44.8 | 6.3 | 5.52 | 0.54 | 1.13 | 59.09 | 59.09 | 56.82 | Non-Toxic | 0.28 | –
10.3 | CCCCCCn1c(CCC)nc2cc(N)ccc21 | 57.1 | 65.9 | 12.9 | 34.5 | 48 | 6 | 5.16 | 0.52 | 1.06 | 33.13 | 69.13 | 49.8 | Non-Toxic | 0.27 | –
